From PubChem
Sampled rows, rich in hits. Any-hit rate of the full collection: about 2.1%.
MEX-5 binding – C. elegans MEX-5 TCR-2 RNA binding activity | activity score (negative = inhibition of binding), % at 10 µM | AID 1832 | MEX-5/FITC-TCR2 RNA binding, fluorescence polarization; active compounds read low | 300,000 compounds, 0.38% hits;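 active means inhibition past about -25% in most replicates, and total fluorescence under double the plate's negative control median, limit read from the data; inconclusive means replicates evenly split on the limit, or fluorescence at least double controls; inactive means too little inhibition in most replicates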;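 further: 0% = DMSO and -100% = 5 µM competing unlabeled TCR2 RNA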
Target sequence (Q9XUB2 whole entry, looked up): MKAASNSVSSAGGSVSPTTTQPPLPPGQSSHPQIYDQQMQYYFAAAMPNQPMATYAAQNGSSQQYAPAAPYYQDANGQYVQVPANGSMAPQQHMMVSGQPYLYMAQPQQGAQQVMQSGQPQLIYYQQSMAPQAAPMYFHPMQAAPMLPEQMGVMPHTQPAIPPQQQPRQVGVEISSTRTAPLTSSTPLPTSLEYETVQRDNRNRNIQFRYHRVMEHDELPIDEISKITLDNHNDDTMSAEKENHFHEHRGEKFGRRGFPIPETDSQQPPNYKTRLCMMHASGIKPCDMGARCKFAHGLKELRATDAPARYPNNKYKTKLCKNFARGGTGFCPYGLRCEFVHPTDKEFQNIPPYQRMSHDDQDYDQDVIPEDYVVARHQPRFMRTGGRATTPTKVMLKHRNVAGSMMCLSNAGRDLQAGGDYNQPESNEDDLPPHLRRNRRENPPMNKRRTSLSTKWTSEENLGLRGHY
RanGTP-Impb inh – inhibitors of RanGTP-importin-beta interaction, primary screen, biochemical, FRET, CFP-Ran, YFP-importin-beta, homogeneous | 300,000 compounds, 1.1% hits | cell-free CFP-Ran/YFP-importin-beta FRET ratio | inhibition, % (test concentration not listed);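 active means more than half of the replicate wells show a fall in the fluorescence ratio signal beyond about 16%, limit read from the data, passing the limit was not always enough; inconclusive means exactly half of the replicate wells pass the set limit; inactive means fewer than half of replicates pass the limit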;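 further: 0% = DMSO wells and 100% = Ran loaded with GDP instead of GTP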
Runt-CBFb FRET – inhibitors of human RUNX1 Runt domain binding to CBFb | 220,000 compounds, 0.46% hits | Cerulean-Runt/Venus-CBFb FRET ratio 530/480, 1 h | inhibition, % at 20 µM | AID 1496;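 active means inhibition over about 50% at 20 µM in the single-dose screen, limit read from the data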;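 further: 0% = DMSO wells and 100% = excess unlabeled CBFb competitor control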
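Measured by: fluorescence energy transfer, 422 nm excitation, 530/480 nm emission; test system: Cerulean-tagged RUNX1 Runt domain (FRET donor) fusion protein; buffer or medium: Tris pH 7.5 buffer with BSA; compound: one dose, 20 µM compound, 1% DMSO; times: two 1 h room-temperature incubations shielded from light; benchmarks: unlabeled CBFb 5 µM, positive control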
Runt-SMMHC FRET – blocks binding of human RUNX1 Runt domain to CBFb-SMMHC; Cerulean-Runt/Venus-CBFb-SMMHC FRET ratio 530/480, 1 h; inhibition, % at 20 µM; Q01196+Q13951; 220,000 compounds, 0.74% hits;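 active means mean inhibition across duplicate retests at 20 µM reaching about 50%, limit read from the data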;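 further: 0% = DMSO wells and 100% = wells with excess untagged CBFb-SMMHC; inhibitors lower the FRET ratio by blocking Runt binding to CBFb-SMMHC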
proKLK7 act – activators of human kallikrein-7 zymogen. P49862. 370,000 compounds, 0.9% hits. purified proKLK7, EDANS-DABCYL substrate fluorescence; 100% is mature enzyme control, 0% vehicle. AID 652039. activation, % at 7 µM;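 active means activation above the mean of all tested compounds plus 3 SD, computed per campaign excluding outliers beyond control limits, cut at about 13% in these data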
KLK7 act conf – confirmation of human kallikrein-7 zymogen activators; activation, % at 7 µM; purified proKLK7, EDANS-DABCYL substrate fluorescence; scaled: vehicle 0, mature enzyme 100; AID 686949; shares compounds with proKLK7 act; 3,200 compounds, 68% hits;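 active means activation, as change over the incubation, above the mean of all tested compounds plus 3 SD, cut at about 13% in these data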
EDANS-DABCYL int – optically interferes with EDANS-DABCYL signal, flagging KLK7 hits | shares compounds with proKLK7 act | EDANS-DABCYL substrate fluorescence interference, no enzyme, 4 h; solvent 0%, active enzyme control 100% | activation, % at 7 µM | 3,200 compounds, 80% hits | AID 686952;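 active means activation above the all-compound mean plus 3 SD, ignoring values outside control-based bounds, cut at about 4.8% in these data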;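 further: value is the 4 h activation minus the activation read at time zero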
K7 EDANS ctr – counter-screen for kallikrein-7 activators: EDANS-DABCYL interference, dose response; shares compounds with proKLK7 act; EC50, µM; 250 compounds, 20% hits; AID 720493; EDANS-DABCYL peptide fluorescence interference, no enzyme;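 active means compounds that raise the fluorescence signal in this interference counterscreen, with EC50 at or below 10 µM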;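 further: intact quenched peptide substrate alone read at 355 nm excitation and 520 nm emission; signal is fluorescence gain from T0 to T4 after four hours at room temperature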
Starred values were filed as active, the others as inactive; i = inactive; u = inconclusive; x = not tested or not shown.

SMILES	MEX-5 binding	RanGTP-Impb inh	Runt-CBFb FRET	Runt-SMMHC FRET	proKLK7 act	KLK7 act conf	EDANS-DABCYL int	others
COc1ccc2nc(-c3ccccc3)[nH]c2c1	0	-3	0	-8	3	x	x
O=C(OCc1cn([C@@H]2C[C@H](c3ccccc3)N(C(=O)c3cccs3)C[C@H]2O)nn1)c1ccccc1	x	x	x	x	0	x	x
O=C1[C@@H](C2CC2)[C@@H]2c3ccccc3C=NN2[C@@H]2c3ccccc3C=NN12	x	x	x	x	0	x	x
CCN(CC)CCNS(=O)(=O)c1ccc2c3c(cccc13)C(=O)N2	-1	8	x	x	100*	58*	70*
Cc1noc(C)c1NC(=O)N(C)C[C@@H]1Oc2ccc(NS(=O)(=O)c3c(C)noc3C)cc2C(=O)N([C@H](C)CO)C[C@H]1C	x	x	x	x	0	x	x
CCOc1ccc(CN(C)c2nc(-c3cccnc3)nc3ccccc23)cc1OC	1	6	x	x	-1	x	x
COc1ccccc1NS(=O)(=O)c1cccc(C(=O)N/N=C/c2cn(-c3ccccc3)nc2-c2ccccc2)c1	2	-1	-2	13	18*	-50	-56
O=C(CC1CC2CCC1C2)N1CCN(S(=O)(=O)c2ccccc2C(F)(F)F)CC1 (centres undefined)	x	x	x	x	0	x	x
C[C@H]1CN([C@@H](C)CO)C(=O)CCCn2nncc2CO[C@@H]1CN(C)S(=O)(=O)c1ccccc1	x	x	x	x	0	x	x
COc1ccc2c(c1)c1ncn(CC3CCCO3)c(=O)c1n2C (centres undefined)	x	-1	0	2	13*	3	4
C=CCn1c(=NC(=O)c2ccc(S(=O)(=O)N3CCc4ccccc4C3)cc2)sc2cc(S(N)(=O)=O)ccc21	-2	-1	-10	-4	66*	70*	-208	K7 EDANS ctr=>69
Cn1c(/C(C#N)=C/Nc2ccccn2)nc2ccccc21	-11	5	-40	-53	55*	183*	183*
Cc1cc(C)c2c(N)c(C(=O)Nc3ccccc3F)sc2n1	1	2	x	x	23*	-14	-14
CC(=O)COc1ccc2cc(-c3ccccc3)c(=O)oc2c1	-3	7	x	x	23*	57*	73*
COc1ccc(N/C=C\C(=O)c2ccc3ccccc3c2)cc1	0	-4	x	x	-1	x	x
CCN(CC)c1nc2ccccc2nc1C(C#N)C(=O)NCCCOC (centres undefined)	-8	x	67*	61*	14*	33*	37*
Nc1nc(SCC(=O)N2CCCC2)[nH]c(=O)c1NC(=O)c1ccco1	0	1	-2	-2	-1	x	x
Cc1cc(NC(=O)CS(=O)(=O)c2cn(Cc3cccc(Cl)c3)c3ccccc23)no1	x	x	x	x	1	x	x
O=C(NCCc1ccccc1)c1c(O)c2ccccc2[nH]c1=O	3	u	x	x	0	x	x
O=C(NC(=S)Nc1cccc(Cl)c1Cl)C1CC1	-2	0	x	x	0	x	x
Cc1cccc(/C=N/c2sc3c(c2C(=O)OC(C)(C)C)CCN(C)C3)c1O	-1	u	31	14	0	x	x
Cc1cc(C)c2c(n1)nn1c(C)c(CCC(=O)NCc3ccco3)c(C)nc21	1	-1	14	5	15*	-23	-26
CC(=O)c1ccc(S(=O)(=O)N2CCC(C(=O)Nc3ncc(C)s3)CC2)cc1	x	x	x	x	1	x	x
CCn1cc(CNC(=O)CSc2nc(-c3ccc(OC)c(OC)c3)cc(C(F)(F)F)n2)c(C)n1	0	2	0	4	21*	4	8.2*
O=C1C=C(NCc2ccc(Cl)cc2)CC(c2ccco2)C1 (centres undefined)	-2	6	-2	-3	0	x	x
SMILES	MEX-5 binding	RanGTP-Impb inh	Runt-CBFb FRET	Runt-SMMHC FRET	proKLK7 act	KLK7 act conf	EDANS-DABCYL int	others
c1ccc(C2Nc3ccccc3-c3nc4ccccc4n32)nc1 (centres undefined)	1	0	x	14	36*	14*	16*
CCc1c(C)nc(SCC(=O)CC(=O)OC(C)C)c(C#N)c1C	2	-3	9	20	48*	26*	24*
COc1ccc2c(CCNC(N)=S)c[nH]c2c1	2	-18	-1	-1	1	x	x
O=C(COC(=O)c1cc(-c2ccco2)nc2ccccc12)NCc1ccccc1	-1	-3	-2	6	22*	51*	55*
CCN(CC)C(=O)CC[C@@H]1CC[C@]2(CCCN(Cc3nccs3)C2)O1	x	x	x	x	0	x	x
O=C(N[C@@H](Cc1ccccc1)C(=O)N1CCC2CCN(S(=O)(=O)c3ccccc3)CC21)[C@@H]1CCCN1 (some centres undefined)	x	x	x	x	0	x	x
O=C(Nc1ccc2nc(-c3ccccn3)c(-c3ccccn3)nc2c1)N1CCOCC1	-1	20*	25	34	36*	70*	66*
O=C(CSc1nc2nc(-c3cccs3)cc(C(F)(F)F)c2c(=O)[nH]1)NCc1ccco1	-4	u	11	34	16*	-34	-23
COc1ccc(OCC(=O)NNC(=O)c2cc3ccccc3o2)cc1	0	3	-3	0	0	x	x
O=C(Nc1ccccc1)O[C@@H]1C[C@H]2CCC(=O)N3CC[C@@H](C1)[C@@H]23	4	u	x	x	x	x	x
COc1c2c(cc3c1c(=O)c1ccccc1n3C)OCO2	x	x	x	x	45*	56*	77*
CCC(C)NC(=O)CN1c2cccc3cccc(c23)S1(=O)=O (centres undefined)	1	-2	x	x	14*	6	9.6*
COc1ccc(CNC(=O)C[C@H]2C[C@H](C(=O)N3CCOCC3)[C@@]3(C)c4[nH]c5cc(-c6ccco6)ccc5c4CCN3C2=O)cc1OC	x	x	x	x	100*	57*	64*
Cc1cc(NCCN2CCOCC2)n2nc(C)c(-c3ccccc3)c2n1	-6	0	0	3	0	x	x
COc1ccc2ccccc2c1C=NNC(=O)c1cc(-c2ccc(C)cc2)n[nH]1	x	x	x	x	41*	-23	-18
Cc1nc(-c2cnn(-c3ccccc3)c2)c2cc(C)oc2n1	3	3	-2	-2	-1	x	x
CC1(C)CC(=O)C=C(c2ccc(-c3ccc(S(C)(=O)=O)cc3)cc2)C1=O	x	x	x	x	0	x	x
Cc1ccc(S(=O)(=O)c2c(N)n(CCCN(C)C)c3nc4ccccc4nc23)cc1	0	1	8	21	36*	-43	-48
COc1ccc2ccccc2c1C=NN1CCCCC1	x	x	x	x	0	x	x
CC(C)C1Cc2nc(Cl)c(C#N)cc2CO1 (centres undefined)	1	4	2	-7	0	x	x
Nc1ccc2nc3n(c(=O)c2c1)CCC3	0	u	-1	-5	17*	10	12*
